From BindingDB's records for doi:10.1021/jm501455s (Istituto Italiano Di Tecnologia, 2014) come the findings set out here.

pIC50: −log10 of the molar value.

The assay addresses T1, N-acylethanolamine-hydrolyzing acid amidase (Rattus norvegicus, UniProt Q5KTC7).
T1 sequence (Q5KTC7 whole entry): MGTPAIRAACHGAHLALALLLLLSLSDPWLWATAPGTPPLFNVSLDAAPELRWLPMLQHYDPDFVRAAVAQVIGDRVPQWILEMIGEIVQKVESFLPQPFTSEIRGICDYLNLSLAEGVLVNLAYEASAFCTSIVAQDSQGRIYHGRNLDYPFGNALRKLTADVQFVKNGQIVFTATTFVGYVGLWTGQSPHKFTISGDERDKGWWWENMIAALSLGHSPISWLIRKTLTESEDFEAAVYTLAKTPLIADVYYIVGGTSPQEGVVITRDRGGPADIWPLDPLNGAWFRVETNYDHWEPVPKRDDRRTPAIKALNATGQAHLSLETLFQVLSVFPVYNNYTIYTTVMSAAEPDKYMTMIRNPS
Briefly: Inhibition of NAAA in Sprague-Dawley rat lung assessed as inhibition of hydrolysis of 10-cis-heptadecenoylethanolamide by UPLC/MS method. In outline:
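Native NAAA enzyme prepared from rat lungs, not a recombinant construct. The substrate, 10-cis-heptadecenoylethanolamide, is an unnatural fatty acid ethanolamide. Inhibition of its hydrolysis was measured, and the median inhibitory concentration (IC50) was reported.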
As usually defined, the pIC50 is −log10 of the IC50, conventionally taken in molar units. For `C[C@@H]1OC(=O)[C@@H]1NC(=O)OCC#Cc1ccccc1`, the pIC50 is 7.82.

As to `Cc1ccc(-c2ccc(COC(=O)N[C@H]3C(=O)O[C@H]3C)cc2)cc1`, the pIC50 was 7.62.

As to `C[C@@H]1OC(=O)[C@@H]1NC(=O)OCc1ccc(-c2ccc(C(F)(F)F)cc2)cc1` [US9353075, 44], the pIC50 is 7.55.
